Results as given in ChEMBL document CHEMBL4354843, “Structure-Based Design of a Potent and Selective Covalent Inhibitor for SRC Kinase That Targets a P-Loop Cysteine” (J Med Chem, 2020).
Active and inactive are the calls of the source. The rule behind the calls is not given here.

How the values were obtained:
[1] = biological target: Mitogen-activated protein kinase; ERK1/ERK2 (Homo sapiens) (UniProt P27361+P28482); assay: Inhibition of ERK1/2 in human HCC827 cells assessed as blocking of ERK1/2 pulldown at 1 uM in presence of TL13-68 incubated for 2 hrs by Western blot analysis; assay type: cell-based
In short: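 H1975 or HCC827 cells treated with 1 μM compound or DMSO for 2 h, rinsed twice in cold PBS, and lysed in M-PER with protease/phosphatase inhibitors. Lysate rocked overnight at 4 °C with 1 μM TL13-68, then streptavidin pulldown with five cold washes. Bound kinases detected by Western blot. Two independent experiments.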

[2] = biological target: Cyclin-dependent kinase 11A (Homo sapiens) (UniProt Q9UQ88); assay: Binding affinity to wild-type human partial length CDC2L2 (D391 to K730 residues) expressed in bacterial expression system assessed as residual binding level at 1 uM by Kinomescan method relative to control
Sequence of Cyclin-dependent kinase 11A (Homo sapiens) (Q9UQ88 whole entry, the tested form may be a part): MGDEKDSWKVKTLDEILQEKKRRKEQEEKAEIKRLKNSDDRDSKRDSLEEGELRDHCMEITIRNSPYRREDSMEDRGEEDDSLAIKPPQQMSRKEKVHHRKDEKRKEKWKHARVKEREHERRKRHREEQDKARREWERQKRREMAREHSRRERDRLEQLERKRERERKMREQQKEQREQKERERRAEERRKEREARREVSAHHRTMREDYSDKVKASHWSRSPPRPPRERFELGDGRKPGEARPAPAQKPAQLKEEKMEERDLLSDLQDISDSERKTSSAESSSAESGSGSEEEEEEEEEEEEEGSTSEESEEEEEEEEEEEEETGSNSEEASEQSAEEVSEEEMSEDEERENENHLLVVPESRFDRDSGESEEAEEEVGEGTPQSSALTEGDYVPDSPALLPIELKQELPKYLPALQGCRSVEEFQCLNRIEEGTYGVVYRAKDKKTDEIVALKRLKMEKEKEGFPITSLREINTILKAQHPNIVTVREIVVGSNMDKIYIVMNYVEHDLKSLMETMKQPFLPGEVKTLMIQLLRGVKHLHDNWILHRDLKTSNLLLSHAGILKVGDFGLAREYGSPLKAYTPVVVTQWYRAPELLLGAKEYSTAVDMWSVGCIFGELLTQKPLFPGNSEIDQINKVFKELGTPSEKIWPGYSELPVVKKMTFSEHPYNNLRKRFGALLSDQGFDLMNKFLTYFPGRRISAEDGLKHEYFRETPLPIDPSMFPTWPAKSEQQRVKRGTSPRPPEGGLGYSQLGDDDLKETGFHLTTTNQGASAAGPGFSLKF

[3] = biological target: Ephrin type-A receptor 6 (Homo sapiens) (UniProt Q9UF33); assay: Binding affinity to wild-type human partial length EPHA6 (Y700 to E1046 residues) expressed in bacterial expression system assessed as residual binding level at 1 uM by Kinomescan method relative to control
[4] = biological target: Fibroblast growth factor receptor 2 (Homo sapiens) (UniProt P21802); assay: Binding affinity to wild-type human partial length FGFR2 (D457 to E769 residues) expressed in bacterial expression system assessed as residual binding level at 1 uM by Kinomescan method relative to control
Sequence of Fibroblast growth factor receptor 2 (Homo sapiens) (P21802 22-821 limits assumed): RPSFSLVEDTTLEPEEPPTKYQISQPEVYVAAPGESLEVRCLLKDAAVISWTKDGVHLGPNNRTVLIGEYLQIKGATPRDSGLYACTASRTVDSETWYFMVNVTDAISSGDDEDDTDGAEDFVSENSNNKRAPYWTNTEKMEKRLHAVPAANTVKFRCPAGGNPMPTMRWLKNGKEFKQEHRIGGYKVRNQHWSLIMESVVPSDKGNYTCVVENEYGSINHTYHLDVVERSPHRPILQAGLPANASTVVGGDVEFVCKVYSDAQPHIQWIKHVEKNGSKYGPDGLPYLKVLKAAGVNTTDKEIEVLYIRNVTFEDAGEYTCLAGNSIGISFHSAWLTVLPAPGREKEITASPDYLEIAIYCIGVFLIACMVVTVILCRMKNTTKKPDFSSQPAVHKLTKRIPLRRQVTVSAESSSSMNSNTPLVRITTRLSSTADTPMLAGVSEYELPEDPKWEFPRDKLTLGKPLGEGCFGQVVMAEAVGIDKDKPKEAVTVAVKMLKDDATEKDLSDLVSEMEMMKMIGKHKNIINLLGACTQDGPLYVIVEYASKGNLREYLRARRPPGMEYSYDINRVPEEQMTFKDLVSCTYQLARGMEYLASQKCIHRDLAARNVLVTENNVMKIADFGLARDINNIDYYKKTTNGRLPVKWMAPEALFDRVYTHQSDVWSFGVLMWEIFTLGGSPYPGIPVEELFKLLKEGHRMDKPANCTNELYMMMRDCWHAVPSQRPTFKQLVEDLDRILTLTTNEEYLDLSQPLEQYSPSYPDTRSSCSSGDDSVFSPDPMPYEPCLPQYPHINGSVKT

[5] = biological target: Mitogen-activated protein kinase 9 (Homo sapiens) (UniProt P45984); assay: Binding affinity to wild-type human full length JNK2 (M1 to Q382 residues) expressed in mammalian expression system assessed as residual binding level at 1 uM by Kinomescan method relative to control
Sequence of Mitogen-activated protein kinase 9 (Homo sapiens) (P45984 whole entry, looked up, the tested form may be a part): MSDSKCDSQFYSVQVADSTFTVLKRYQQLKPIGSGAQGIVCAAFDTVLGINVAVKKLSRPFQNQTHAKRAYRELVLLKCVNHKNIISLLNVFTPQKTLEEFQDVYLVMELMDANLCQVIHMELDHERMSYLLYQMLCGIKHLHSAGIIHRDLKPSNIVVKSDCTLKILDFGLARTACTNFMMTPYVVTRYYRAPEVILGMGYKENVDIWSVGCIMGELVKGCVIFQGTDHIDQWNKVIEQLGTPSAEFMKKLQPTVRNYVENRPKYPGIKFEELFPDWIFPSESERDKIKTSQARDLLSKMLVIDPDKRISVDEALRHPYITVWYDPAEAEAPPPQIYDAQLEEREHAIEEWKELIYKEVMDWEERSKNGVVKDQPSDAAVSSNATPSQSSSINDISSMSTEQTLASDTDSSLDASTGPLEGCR
In short: (§1)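 KinomeScan, an active site-directed competition binding panel of 468 kinases. The test compound was at 1 μM. The readout is remaining kinase binding as a percentage of the DMSO control. Scores above 35% were treated as weak binding and not listed.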

[6] = test system: Hepatocyte growth factor receptor (Homo sapiens), P08581 [Y1235D]; assay: Binding affinity to human partial length MET Y1235D mutant (D1010 to S1367 residues) expressed in bacterial expression system assessed as residual binding level at 1 uM by Kinomescan method relative to control
In short: (§2)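 KinomeScan active site-directed competition binding panel (468 kinases), compound tested at 1 μM. Result expressed as remaining kinase signal versus DMSO control (percent of control).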

[7] = biological target: Myosin light chain kinase (Homo sapiens) (UniProt Q32MK0); assay: Binding affinity to wild-type human partial length MLCK (D488 to K800 residues) expressed in bacterial expression system assessed as residual binding level at 1 uM by Kinomescan method relative to control
[8] = biological target: Serine/threonine-protein kinase Nek11 (Homo sapiens) (UniProt Q8NG66); assay: Binding affinity to wild-type human partial length NEK11 (M1 to E313 residues) expressed in mammalian expression system assessed as residual binding level at 1 uM by Kinomescan method relative to control
Sequence of Serine/threonine-protein kinase Nek11 (Homo sapiens) (Q8NG66 whole entry, the tested form may be a part): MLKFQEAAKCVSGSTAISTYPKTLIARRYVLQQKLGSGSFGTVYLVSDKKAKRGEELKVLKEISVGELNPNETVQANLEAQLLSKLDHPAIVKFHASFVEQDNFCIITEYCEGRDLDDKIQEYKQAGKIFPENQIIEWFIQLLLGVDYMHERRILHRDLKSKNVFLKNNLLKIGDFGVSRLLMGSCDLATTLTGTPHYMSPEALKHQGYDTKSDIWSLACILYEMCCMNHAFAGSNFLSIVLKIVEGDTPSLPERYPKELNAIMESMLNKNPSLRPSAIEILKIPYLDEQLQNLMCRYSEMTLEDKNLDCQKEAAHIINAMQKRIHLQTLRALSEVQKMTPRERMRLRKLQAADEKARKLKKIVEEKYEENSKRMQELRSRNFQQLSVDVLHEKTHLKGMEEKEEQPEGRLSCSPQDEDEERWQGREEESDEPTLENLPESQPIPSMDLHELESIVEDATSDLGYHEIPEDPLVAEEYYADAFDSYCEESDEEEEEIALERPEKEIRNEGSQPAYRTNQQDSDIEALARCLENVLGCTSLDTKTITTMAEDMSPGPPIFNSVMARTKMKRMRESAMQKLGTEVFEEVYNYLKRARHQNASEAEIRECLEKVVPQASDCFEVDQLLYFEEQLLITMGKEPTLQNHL
In short: (§3)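 Active-site-directed competition binding panel of 468 kinases (KinomeScan), compound at 1 μM. The read-out is kinase remaining bound, given as a percentage of the DMSO control. […]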

[9] = biological target: Mitogen-activated protein kinase 13 (Homo sapiens) (UniProt O15264); assay: Binding affinity to wild-type human full length p38-delta (M1 to L365 residues) expressed in bacterial expression system assessed as residual binding level at 1 uM by Kinomescan method relative to control
Sequence of Mitogen-activated protein kinase 13 (Homo sapiens) (O15264 whole entry, the tested form may be a part): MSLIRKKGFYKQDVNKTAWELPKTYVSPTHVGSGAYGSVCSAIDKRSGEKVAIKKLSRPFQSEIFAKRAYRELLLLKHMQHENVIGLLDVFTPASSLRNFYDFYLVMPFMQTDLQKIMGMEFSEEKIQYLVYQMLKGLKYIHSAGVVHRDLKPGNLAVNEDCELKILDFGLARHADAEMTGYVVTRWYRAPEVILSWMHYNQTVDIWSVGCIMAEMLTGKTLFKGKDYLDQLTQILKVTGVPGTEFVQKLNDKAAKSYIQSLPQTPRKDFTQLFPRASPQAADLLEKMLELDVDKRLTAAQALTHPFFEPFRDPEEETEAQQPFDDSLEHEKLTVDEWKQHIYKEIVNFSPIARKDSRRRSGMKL

[10] = biological target: Serine/threonine-protein kinase PAK 4 (Homo sapiens) (UniProt O96013); assay: Binding affinity to wild-type human partial length PAK4 (Q144 to R438 residues) expressed in bacterial expression system assessed as residual binding level at 1 uM by Kinomescan method relative to control
[11] = biological target: Platelet-derived growth factor receptor alpha (Homo sapiens) (UniProt P16234); assay: Binding affinity to wild-type human partial length PDGFRA (V575 to D1002 residues) expressed in mammalian expression system assessed as residual binding level at 1 uM by Kinomescan method relative to control; in short: as §3
[12] = test system: Phosphatidylinositol 4,5-bisphosphate 3-kinase catalytic subunit alpha isoform (Homo sapiens), P42336 [E545K]; assay: Binding affinity to human partial length PIK3CA E545K mutant (R108 to N1068 residues) expressed in mammalian expression system assessed as residual binding level at 1 uM by Kinomescan method relative to control; in short: as §2
[13] = biological target: Phosphatidylinositol 5-phosphate 4-kinase type-2 beta (Homo sapiens) (UniProt P78356); assay: Binding affinity to wild-type human full length PIP5K2B (M1 to T416 residues) expressed in bacterial expression system assessed as residual binding level at 1 uM by Kinomescan method relative to control; in short: as §1
[14] = biological target: Serine/threonine-protein kinase PknB (Mycobacterium tuberculosis) (UniProt P9WI81); assay: Binding affinity to wild-type Mycobacterium tuberculosis partial length PKNB (M1 to G279 residues) expressed in mammalian expression system assessed as residual binding level at 1 uM by Kinomescan method relative to control
In short: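 Active-site-directed KinomeScan competition binding panel covering 468 kinases, compound tested at 1 μM. Each readout is the kinase signal remaining with compound, expressed as a percentage of the DMSO control. […]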

[15] = biological target: Serine/threonine-protein kinase PLK4 (Homo sapiens) (UniProt O00444); assay: Binding affinity to wild-type human partial length PLK4 (M1 to S273 residues) expressed in mammalian expression system assessed as residual binding level at 1 uM by Kinomescan method relative to control
[16] = test system: Proto-oncogene tyrosine-protein kinase receptor Ret (Homo sapiens), P07949 [M918T]; assay: Binding affinity to human partial length RET M918T mutant (E713 to D1014 residues) expressed in bacterial expression system assessed as residual binding level at 1 uM by Kinomescan method relative to control; in short: as §2
[17] = biological target: Receptor-interacting serine/threonine-protein kinase 2 (Homo sapiens) (UniProt O43353); assay: Binding affinity to wild-type human partial length RIPK2 (M1 to K310 residues) expressed in bacterial expression system assessed as residual binding level at 1 uM by Kinomescan method relative to control
[18] = biological target: Serine/threonine-protein kinase 36 (Homo sapiens) (UniProt Q9NRP7); assay: Binding affinity to wild-type human partial length STK36 (M1 to T271 residues) expressed in bacterial expression system assessed as residual binding level at 1 uM by Kinomescan method relative to control
Sequence of Serine/threonine-protein kinase 36 (Homo sapiens) (Q9NRP7 whole entry, the tested form may be a part): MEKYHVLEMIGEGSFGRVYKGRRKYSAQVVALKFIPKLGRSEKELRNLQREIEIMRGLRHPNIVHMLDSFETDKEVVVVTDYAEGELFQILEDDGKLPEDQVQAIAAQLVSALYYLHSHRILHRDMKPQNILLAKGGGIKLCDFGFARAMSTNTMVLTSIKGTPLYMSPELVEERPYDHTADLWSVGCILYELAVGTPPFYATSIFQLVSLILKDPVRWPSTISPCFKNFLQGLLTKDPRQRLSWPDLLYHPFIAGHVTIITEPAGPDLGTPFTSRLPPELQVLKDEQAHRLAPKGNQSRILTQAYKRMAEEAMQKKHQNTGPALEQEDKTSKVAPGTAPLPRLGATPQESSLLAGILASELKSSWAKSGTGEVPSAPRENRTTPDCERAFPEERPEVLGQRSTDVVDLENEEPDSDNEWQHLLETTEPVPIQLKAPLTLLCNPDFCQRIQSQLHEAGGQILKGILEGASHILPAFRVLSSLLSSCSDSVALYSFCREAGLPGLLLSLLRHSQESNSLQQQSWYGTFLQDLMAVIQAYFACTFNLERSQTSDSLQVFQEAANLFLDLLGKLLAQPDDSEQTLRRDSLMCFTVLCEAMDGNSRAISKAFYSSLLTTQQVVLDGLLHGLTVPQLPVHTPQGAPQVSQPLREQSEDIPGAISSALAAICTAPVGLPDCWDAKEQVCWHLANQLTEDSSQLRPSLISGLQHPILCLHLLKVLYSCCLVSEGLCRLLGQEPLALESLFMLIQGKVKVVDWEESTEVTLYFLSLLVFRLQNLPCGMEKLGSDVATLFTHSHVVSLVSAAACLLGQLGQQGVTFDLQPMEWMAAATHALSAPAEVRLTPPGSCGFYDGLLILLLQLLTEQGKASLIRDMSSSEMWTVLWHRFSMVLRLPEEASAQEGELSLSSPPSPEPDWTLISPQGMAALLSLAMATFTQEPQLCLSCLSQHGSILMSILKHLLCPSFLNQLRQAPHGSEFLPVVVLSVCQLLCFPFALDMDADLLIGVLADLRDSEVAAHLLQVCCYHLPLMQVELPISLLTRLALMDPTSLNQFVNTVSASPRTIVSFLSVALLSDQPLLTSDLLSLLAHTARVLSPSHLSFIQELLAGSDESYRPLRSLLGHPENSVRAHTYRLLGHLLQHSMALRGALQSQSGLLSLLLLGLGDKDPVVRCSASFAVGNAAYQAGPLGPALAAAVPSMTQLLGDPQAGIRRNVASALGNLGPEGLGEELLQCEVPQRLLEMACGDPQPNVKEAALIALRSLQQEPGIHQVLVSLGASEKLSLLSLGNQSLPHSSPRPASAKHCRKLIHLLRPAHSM
In short: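 Active site-directed competition binding panel (KinomeScan, 468 kinases). Test compound at 1 μM. Read-out is kinase binding remaining versus DMSO control, expressed as percent of control. Scores above 35% are treated as weak binding.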

[19] = biological target: Dual specificity testis-specific protein kinase 1 (Homo sapiens) (UniProt Q15569); assay: Binding affinity to wild-type human full length TESK1 (R37 to S626 residues) expressed in bacterial expression system assessed as residual binding level at 1 uM by Kinomescan method relative to control
Sequence of Dual specificity testis-specific protein kinase 1 (Homo sapiens) (Q15569 whole entry, looked up, the tested form may be a part): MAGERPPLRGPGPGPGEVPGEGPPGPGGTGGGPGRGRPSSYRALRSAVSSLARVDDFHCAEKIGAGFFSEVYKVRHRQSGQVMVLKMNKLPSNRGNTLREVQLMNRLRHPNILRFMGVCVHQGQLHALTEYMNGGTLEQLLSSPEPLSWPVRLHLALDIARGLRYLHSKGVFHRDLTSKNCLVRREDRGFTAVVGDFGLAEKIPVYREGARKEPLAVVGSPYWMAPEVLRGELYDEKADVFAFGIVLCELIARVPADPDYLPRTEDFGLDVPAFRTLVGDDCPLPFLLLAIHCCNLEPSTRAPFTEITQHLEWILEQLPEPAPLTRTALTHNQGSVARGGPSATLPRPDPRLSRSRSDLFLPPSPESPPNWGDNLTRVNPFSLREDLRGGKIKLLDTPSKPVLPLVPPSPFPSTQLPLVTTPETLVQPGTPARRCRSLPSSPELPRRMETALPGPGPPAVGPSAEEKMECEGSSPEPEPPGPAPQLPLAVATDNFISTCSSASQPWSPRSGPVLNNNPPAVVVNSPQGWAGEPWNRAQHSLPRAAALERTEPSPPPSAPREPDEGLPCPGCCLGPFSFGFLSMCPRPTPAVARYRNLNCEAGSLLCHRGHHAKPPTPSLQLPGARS

[20] = biological target: Testis-specific serine/threonine-protein kinase 1 (Homo sapiens) (UniProt Q9BXA7); assay: Binding affinity to wild-type human full length TSSK1B (M1 to Q367 residues) expressed in bacterial expression system assessed as residual binding level at 1 uM by Kinomescan method relative to control; in short: as §1

C=CC(=O)Nc1ccccc1Nc1nc(Nc2ccc(N3CCN(C)CC3)cc2)ncc1C(=O)Nc1c(C)cccc1Cl
inhibition [1]: inactive
Activity [2]: 100%
Activity [3]: 100%
Activity [4]: 95%
Activity [5]: 94%
Activity [6]: 100%
Activity [7]: 100%
Activity [8]: 72%
Activity [9]: 100%
Activity [10]: 100%
Activity [11]: 90%
Activity [12]: 79%
Activity [13]: 99%
Activity [14]: 100%
Activity [15]: 92%
Activity [16]: 87%
Activity [17]: 100%
Activity [18]: 47%
Activity [19]: 100%
Activity [20]: 86%
